Assay results gathered from unrelated publications.
Protocols differ between the studies behind these lines.
MAOB: Amine oxidase [flavin-containing] B (MAOB, Homo sapiens, UniProt P27338)

O=[N+]([O-])c1cc(Cl)c(O)c(Cl)c1 — IC50 (Sulfotransferase 1A1 (SULT1A1, Homo sapiens, UniProt P50225); enzyme activity; inhibitor): 0.245 µM
Cc1cc(SCc2sc(-c3ccc(C(F)(F)F)c(F)c3)nc2C)ccc1OCC(=O)O — IC50 (Retinoic acid receptor RXR-alpha (RXRA, Homo sapiens, UniProt P19793); reporter gene; antagonist; luciferase): 22.9 µM
C#CCNc1nc(NCCC2CCN(Cc3ccccc3)CC2)c(C#N)c(-c2ccccc2)c1C#N — IC50 (MAOB; enzyme activity; inhibitor; fluorescence; with preincubation): > 100 µM
COc1ncccc1-c1cnn2ccc(N3CCN(C(=O)OC(C)C)CC3)nc12 — IC50 (MAOB; enzyme activity; inhibitor): > 30 µM
COc1cc(C(=O)N2CC[C@@H](O)[C@@H](N)C2)cc2nc(-c3cc4ccccc4n3CC3CC3)n(C)c12 — IC50 (MAOB; enzyme activity; inhibitor): 15.8 µM
C[C@H](N)Cn1ncc2ccc3c(c21)CCCO3 — IC50 (Beta-1 adrenergic receptor (ADRB1, Homo sapiens, UniProt P08588); ligand displacement; radioligand): 5 µM
C#CCNc1nc(NCCCCC2CCN(Cc3ccccc3)CC2)c(C#N)c(-c2ccccc2)c1C#N — IC50 (MAOB; enzyme activity; inhibitor; fluorescence; with preincubation): > 100 µM
COc1ccc2c(c1)[nH]c1c(C)nccc12 — IC50 (MAOB; enzyme activity; inhibitor): 37.5 µM
C#CCN(C)c1nc(NCCCCC2CCN(Cc3ccccc3)CC2)c(C#N)c(-c2ccccc2)c1C#N — IC50 (MAOB; enzyme activity; inhibitor; fluorescence; with preincubation): > 100 µM
CSCC[C@@H]1NC(=O)[C@H](Cc2c[nH]c3ccccc23)NC(=O)[C@H](CCCCN)NC(=O)[C@@H](NC(=O)[C@H](C)N)CSSC[C@@H](C(=O)NCC(=O)NCC(=O)NCC(N)=O)NC(=O)[C@H](Cc2ccc(O)cc2)NC(=O)CNC(=O)[C@H](CCC(=O)O)NC(=O)[C@H](CCC(=O)O)NC1=O — IC50 (Lysine-specific demethylase 4C (KDM4C, Homo sapiens, UniProt Q9H3R0); enzyme activity; inhibitor; TR-FRET): ~520 µM
O=c1c2ccccc2[se]n1-c1ccccc1 — IC50 (ung (Escherichia coli, UniProt P12295); enzyme activity; inhibitor): > 200 µM
C#CCN(C)c1nc(NCCCC2CCN(Cc3ccccc3)CC2)c(C#N)cc1C#N — IC50 (MAOB; enzyme activity; inhibitor; fluorescence; with preincubation): 6.11 µM
COc1cccc(CO)c1 — IC50 (MAOB; enzyme activity; inhibitor; fluorescence): > 10 µM
